According to ChEMBL document CHEMBL1145801, “Inhibition of Cdc25 phosphatases by indolyldihydroxyquinones” (J Med Chem, 2003):
pIC50: −log10 of the molar value.

How the values were obtained:
[1] = target: T1, M-phase inducer phosphatase 1 (Homo sapiens) (UniProt P30304); assay: Percent inhibition of cell division cycle 25A at 50 uM
T1 sequence (whole entry): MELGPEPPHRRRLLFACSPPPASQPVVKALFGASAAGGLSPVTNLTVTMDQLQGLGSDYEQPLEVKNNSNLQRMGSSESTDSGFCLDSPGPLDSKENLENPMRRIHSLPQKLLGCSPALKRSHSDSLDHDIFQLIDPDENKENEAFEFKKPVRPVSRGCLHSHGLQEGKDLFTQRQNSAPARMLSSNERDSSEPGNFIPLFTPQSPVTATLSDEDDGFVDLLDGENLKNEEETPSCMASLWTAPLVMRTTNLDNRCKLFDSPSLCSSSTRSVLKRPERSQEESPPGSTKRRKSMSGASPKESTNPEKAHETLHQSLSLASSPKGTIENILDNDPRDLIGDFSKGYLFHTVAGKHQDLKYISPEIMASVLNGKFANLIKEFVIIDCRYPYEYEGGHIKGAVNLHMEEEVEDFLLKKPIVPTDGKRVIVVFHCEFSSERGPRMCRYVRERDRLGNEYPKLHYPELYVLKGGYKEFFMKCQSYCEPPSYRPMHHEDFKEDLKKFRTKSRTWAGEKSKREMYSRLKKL
Procedure, shortened: (§1)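 Single-point screen at 50 μM inhibitor against Cdc25A, Cdc25B or Cdc25C with 50 μM 3-O-methylfluorescein phosphate, product followed at 477 nm in time-dependent assays. Activity was compared with a simultaneous no-inhibitor control, and selected compounds were run in duplicate (average error ±7%).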

[2] = target: T2, M-phase inducer phosphatase 2 (Homo sapiens) (UniProt P30305); assay: Percent inhibition of cell division cycle 25B at 50 uM; procedure, shortened: as §1
T2 sequence (whole entry): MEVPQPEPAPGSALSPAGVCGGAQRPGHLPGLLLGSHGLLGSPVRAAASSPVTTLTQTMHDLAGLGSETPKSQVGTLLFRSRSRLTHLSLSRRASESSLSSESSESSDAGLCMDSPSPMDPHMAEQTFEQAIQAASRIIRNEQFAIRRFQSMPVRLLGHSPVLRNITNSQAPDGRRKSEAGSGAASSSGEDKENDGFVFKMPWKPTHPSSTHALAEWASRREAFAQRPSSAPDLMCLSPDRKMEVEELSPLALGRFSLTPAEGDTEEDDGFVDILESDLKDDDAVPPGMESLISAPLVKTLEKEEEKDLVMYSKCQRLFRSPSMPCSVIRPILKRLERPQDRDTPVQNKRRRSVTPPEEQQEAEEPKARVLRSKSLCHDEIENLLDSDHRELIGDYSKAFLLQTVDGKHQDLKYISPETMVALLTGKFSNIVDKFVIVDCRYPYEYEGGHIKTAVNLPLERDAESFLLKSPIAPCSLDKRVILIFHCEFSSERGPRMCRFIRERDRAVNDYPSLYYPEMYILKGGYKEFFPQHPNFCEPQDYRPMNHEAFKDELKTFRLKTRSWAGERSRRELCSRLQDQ

[3] = target: T3, M-phase inducer phosphatase 3 (Homo sapiens) (UniProt P30307); assay: Percent inhibition of cell division cycle 25 degree C at 50 uM; procedure, shortened: as §1
T3 sequence (whole entry): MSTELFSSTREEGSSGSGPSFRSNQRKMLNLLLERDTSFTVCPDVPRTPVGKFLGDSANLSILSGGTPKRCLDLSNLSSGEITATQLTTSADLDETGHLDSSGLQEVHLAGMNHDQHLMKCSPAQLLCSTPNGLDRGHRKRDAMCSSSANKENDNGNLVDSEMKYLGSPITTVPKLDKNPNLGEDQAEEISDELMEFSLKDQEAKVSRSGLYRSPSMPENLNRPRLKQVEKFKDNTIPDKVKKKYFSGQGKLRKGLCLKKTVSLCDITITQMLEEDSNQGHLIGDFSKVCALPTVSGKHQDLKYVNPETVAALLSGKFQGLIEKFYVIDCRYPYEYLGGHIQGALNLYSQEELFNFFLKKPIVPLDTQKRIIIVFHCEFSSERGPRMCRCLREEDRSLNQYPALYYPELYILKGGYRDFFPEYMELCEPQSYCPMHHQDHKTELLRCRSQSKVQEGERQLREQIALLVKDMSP

[4] = target: T4, M-phase inducer phosphatase 2 (Homo sapiens, UniProt P30305); assay: Eight point inhibitory concentration against Cell division cycle 25B was determined
T4 sequence (P30305 whole entry): T2 sequence (whole entry)
Procedure, shortened: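 Cdc25B activity read by UV-vis at 477 nm as product formed from 3-O-methylfluorescein phosphate (mFP) at 50 μM (~5 × Km), time-dependent, initial-velocity conditions (2–5% turnover); eight inhibitor concentrations, IC50 fitted to eq 1. Each reaction compared with a simultaneous no-inhibitor control; selected compounds run in duplicate.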

[5] = target: T5, M-phase inducer phosphatase 1 (Homo sapiens, UniProt P30304); assay: Eight point inhibitory concentration against Cell division cycle 25A was determined
T5 sequence (P30304 whole entry): T1 sequence (whole entry)
Procedure, shortened: (§2)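 Phosphatase activity measured with 3-O-methylfluorescein phosphate at 50 μM (~5 × Km), product formation followed at 477 nm by UV-vis under initial velocity conditions (2–5% turnover) in time-dependent assays. Eight inhibitor concentrations were used, and IC50 was obtained by fitting to a dose–response equation.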

[6] = target: T6, M-phase inducer phosphatase 3 (Homo sapiens, UniProt P30307); assay: Eight point inhibitory concentration against Cell division cycle 25 degree C was determined; procedure, shortened: as §2
T6 sequence (P30307 whole entry): T3 sequence (whole entry)

Row | SMILES | inhibition [1] [%] | inhibition [2] [%] | inhibition [3] [%] | pIC50 [4] | pIC50 [5] | pIC50 [6]
1 | O=C1C=C(O)C(=O)C(c2c[nH]c3cc(OCc4ccccc4)ccc23)=C1O | 82 | 97 | 92 | – | – | –
2 | O=C1C=C(O)C(=O)C(c2c[nH]c3cccc(Cl)c23)=C1O | 22 | 21 | 0 | < 4.30 | 4.55 | < 4.30
3 | COc1cc2[nH]cc(C3=C(O)C(O)=CC(=O)C3=O)c2cc1OC | 54 | 19 | 20 | – | – | –
4 | Cn1cc(C2=C(O)C(O)=CC(=O)C2=O)c2ccccc21 | 18 | 42 | 19 | – | – | –
5 | Cc1ccccc1Cc1cccc2c(C3=C(O)C(O)=CC(=O)C3=O)c[nH]c12 | 100 | 97 | 94 | 6.00 | 6.00 | 5.46
6 | CC1(c2[nH]c3ccccc3c2C2=C(O)C(O)=CC(=O)C2=O)CC1 | 0 | 17 | 0 | – | – | –
7 | O=C1C=C(O)C(=O)C(c2c[nH]c3c(F)cccc23)=C1O | 100 | 67 | 68 | – | – | –
8 | O=C1C=C(O)C(=O)C(c2c[nH]c3ccc(Br)cc23)=C1O | 83 | 55 | 26 | – | 5.24 | –
9 | CCc1[nH]c2ccccc2c1C1=C(O)C(O)=CC(=O)C1=O | 15 | 36 | 14 | – | – | –
10 | O=C1C=C(O)C(=O)C(c2c[nH]c3c(Cc4ccccc4)cccc23)=C1O | 100 | 97 | 98 | 5.64 | 5.64 | 4.82
11 | O=C1C=C(O)C(=O)C(c2c[nH]c3cccc(OCc4ccccc4)c23)=C1O | 48 | 0 | 2 | – | – | –
12 | CC(C)=CCc1c(Cl)ccc2c(C3=C(O)C(O)=CC(=O)C3=O)c[nH]c12 | – | – | – | 5.14 | 5.40 | 4.96
13 | O=C1C=C(O)C(=O)C(c2c(C3CC3)[nH]c3ccccc23)=C1O | 22 | 32 | 0 | < 4.30 | 4.46 | < 4.30
14 | Cc1ccc2[nH]c(C)c(C3=C(O)C(O)=CC(=O)C3=O)c2c1 | 18 | 20 | 25 | – | – | –
15 | Cc1cccc2c(C3=C(O)C(O)=CC(=O)C3=O)c[nH]c12 | 0 | 0 | 1 | – | – | –
16 | COc1cccc2[nH]cc(C3=C(O)C(O)=CC(=O)C3=O)c12 | 40 | 21 | 19 | – | – | –
17 | Cc1cccc2[nH]cc(C3=C(O)C(O)=CC(=O)C3=O)c12 | 39 | 9 | 28 | – | – | –
18 | COc1ccc2[nH]cc(C3=C(O)C(O)=CC(=O)C3=O)c2c1 | 0 | 0 | 0 | – | – | –
19 | O=C1/C(=N/CCc2cc(Br)c(O)c(Br)c2)C=C(O)c2cccnc21 | – | – | – | 4.46 | 4.82 | 4.46
20 | O=C1C=C(O)C(=O)C(c2c[nH]c3ccc(F)cc23)=C1O | 39 | 32 | 23 | – | – | –
21 | CC(C)=CCC/C(C)=C/Cc1cccc2c(C3=C(O)C(O)=CC(=O)C3=O)c[nH]c12 | 86 | 95 | 96 | – | 6.00 | 5.00
22 | COc1ccc2[nH]c(C)c(C3=C(O)C(O)=CC(=O)C3=O)c2c1 | 0 | 0 | 31 | – | – | –
23 | Cc1[nH]c2ccccc2c1C1=C(O)C(O)=CC(=O)C1=O | 24 | 9 | 5 | – | – | –
24 | O=C1C=C(O)C(=O)C(c2c[nH]c3cccc(Br)c23)=C1O | 51 | 6 | 54 | – | – | –
25 | O=C1C=C(O)C(=O)C(c2c(-c3ccccc3)[nH]c3ccccc23)=C1O | 40 | 38 | 18 | – | – | –
26 | O=C1C=C(O)C(=O)C(c2c[nH]c3cc4c(cc23)OCO4)=C1O | 99 | 88 | 63 | – | – | –
27 | Cc1ccc2c(C3=C(O)C(O)=CC(=O)C3=O)c[nH]c2c1 | 66 | 16 | 28 | – | – | –
28 | O=C1C=C(O)C(=O)C(c2c[nH]c3cccc(F)c23)=C1O | 20 | 5 | 0 | – | – | –
29 | Cc1ccc2c(C3=C(O)C(O)=CC(=O)C3=O)c[nH]c2c1C | 9 | 32 | 20 | – | – | –

Other lines, results leading:

Row | inhibition [1] [%] | inhibition [2] [%] | inhibition [3] [%] | pIC50 [4] | pIC50 [5] | pIC50 [6] | SMILES
30 | 30 | 11 | 0 | – | – | – | CC(C)(C)c1[nH]c2ccccc2c1C1=C(O)C(O)=CC(=O)C1=O
31 | 7 | 13 | 0 | – | – | – | CC(C)c1[nH]c2ccccc2c1C1=C(O)C(O)=CC(=O)C1=O
32 | 97 | 90 | 48 | – | – | – | O=C1C=C(O)C(=O)C(c2c[nH]c3cc(F)ccc23)=C1O
33 | 99 | 79 | 75 | 4.62 | 5.60 | 4.82 | O=C1C=C(O)C(=O)C(c2c[nH]c3c2ccc2ccccc23)=C1O
34 | 12 | 0 | 21 | – | – | – | C=CC(C)(C)c1[nH]c2ccccc2c1C1=C(O)C(O)=CC(=O)C1=O
35 | 100 | 50 | 26 | – | 5.26 | – | O=C1C=C(O)C(=O)C(c2c[nH]c3ccc(OCc4ccccc4)cc23)=C1O
36 | 0 | 16 | 0 | – | – | – | Cc1ccc2c(C3=C(O)C(O)=CC(=O)C3=O)c(C)[nH]c2c1
37 | 11 | 45 | 11 | – | – | – | O=C1C=C(O)C(=O)C(c2c[nH]c3c(Br)cccc23)=C1O
38 | 0 | 23 | 54 | – | – | – | O=C1C=C(O)C(=O)C(c2c[nH]c3c(Cl)cccc23)=C1O
39 | 0 | 15 | 13 | – | – | – | COc1cccc2c(C3=C(O)C(O)=CC(=O)C3=O)c[nH]c12
40 | 0 | 42 | 30 | – | – | – | Cc1[nH]c2ccc(Cl)cc2c1C1=C(O)C(O)=CC(=O)C1=O
41 | 44 | 11 | 22 | – | – | – | CC1(c2[nH]c3ccccc3c2C2=C(O)C(O)=CC(=O)C2=O)CCCCC1
42 | 59 | 32 | 45 | – | – | – | O=C1C=C(O)C(=O)C(c2c[nH]c3ccc(Cl)cc23)=C1O
43 | 0 | 0 | 0 | – | – | – | Cc1[nH]c2c(C)cccc2c1C1=C(O)C(O)=CC(=O)C1=O
